Measurements as given in ChEMBL document CHEMBL4387702, “Design and synthesis novel di-carbonyl analogs of curcumin (DACs) act as potent anti-inflammatory agents against LPS-induced acute lung injury (ALI)” (Eur J Med Chem, 2019).
Activity calls are given as the source filed them. The rule behind the calls is not given here.

Experiments:
[1] = system: Mus musculus; assay: Antiinflammatory activity in C57BL/6 mouse model of LPS-induced acute lung injury assessed as reduction in VCAM1 mRNA expression in lung tissue at 10 mg/kg, ip administered daily for one week prior to LPS challenge and measured after 6 hrs by TRIZOL reagent-based RT-qPCR analysis; type: functional, organism-based
In short: (§1)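 Mouse ALI model with eight C57BL/6 mice per group. Compound was given at 10 mg/kg i.p. daily for one week; controls received 0.9% saline. LPS was instilled intratracheally at 5 mg/kg. Mice were euthanized with chloral hydrate 6 h later and lungs collected. Lung mRNA for each target was quantified by real-time qPCR.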

[2] = system: Mus musculus; assay: Antiinflammatory activity in C57BL/6 mouse model of LPS-induced acute lung injury assessed as reduction in ICAM1 mRNA expression in lung tissue at 10 mg/kg, ip administered daily for one week prior to LPS challenge and measured after 6 hrs by TRIZOL reagent-based RT-qPCR analysis; type: functional, organism-based; in short: as §1
[3] = system: RAW264.7; assay: Inhibition of LPS-induced ERK phosphorylation in ICR mouse RAW264.7 cells at 10 uM preincubated for 0.5 hrs followed by LPS challenge and measured after 30 mins by immunoblotting analysis; type: cell-based
In short: (§2)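 RAW 264.7 cells were pretreated with compound for 0.5 h and then stimulated with LPS for 30 min. Lysates were resolved on 10% or 12% SDS-PAGE and transferred to nitrocellulose. Membranes were blocked in TBS (pH 7.6) with 0.05% Tween 20 and 5% milk. Blots were probed for p-p38, p38, p-ERK, ERK, IκBα and GAPDH, detected with HRP secondaries and ECL.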

[4] = Inhibition of MAPK/NFkappaB in ICR mouse RAW264.7 cells assessed as reduction in LPS-induced TNFalpha production pretreated for 0.5 hrs followed by LPS challenge and measured after 24 hrs by ELISA; type: cell-based
[5] = system: Mus musculus; assay: Antiinflammatory activity in C57BL/6 mouse model of LPS-induced acute lung injury assessed as reduction of F4/80 macrophage level in lung tissue at 10 mg/kg, ip administered daily for one week prior to LPS challenge measured after 6 hrs by hematoxylin staining-based immunohistochemistry method; type: functional, organism-based
In short: (§3)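 Lungs came from C57BL/6 mice dosed at 10 mg/kg i.p. daily for one week, then given intratracheal LPS 5 mg/kg and harvested at 6 h. Tissue was paraffin-embedded and cut into 5 µm sections. Antigen retrieval used microwaving in 0.01 mol/L citrate (pH 6.0), then 3% H2O2 in methanol for 30 min. Sections took LY-6G or F4/80 primary antibody overnight at 4 °C, secondary at 1:200, DAB development and hematoxylin counterstain.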

[6] = system: Mus musculus; assay: Antiinflammatory activity in C57BL/6 mouse model of LPS-induced acute lung injury assessed as reduction in TNF-alpha production in BALF at 10 mg/kg, ip administered daily for one week prior to LPS challenge and measured after 6 hrs by ELISA; type: functional, organism-based
In short: (§4)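 In C57BL/6 mice (eight per group), compound was dosed at 10 mg/kg i.p. once daily for a week, with a 0.9% saline vehicle control. LPS 5 mg/kg was given intratracheally and animals were euthanized with chloral hydrate after 6 h. TNF-α and IL-6 in serum and BALF were measured by ELISA. Data are mean ± SEM, n = 6.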

[7] = system: RAW264.7; assay: Inhibition of MAPK/NFkappaB signaling in ICR mouse RAW264.7 cells assessed as reduction in LPS-induced TNF-alpha mRNA expression pretreated for 0.5 hrs followed by LPS challenge and measured after 40 mins by TRIZOL reagent-based RT-qPCR analysis; type: cell-based
In short: (§5)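 RAW 264.7 cells were pretreated with compound for 0.5 h and then activated with LPS. Values were normalized to actin and expressed relative to the LPS group.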

[8] = Inhibition of MAPK/NFkappaB in ICR mouse RAW264.7 cells assessed as reduction in LPS-induced IL6 production pretreated for 0.5 hrs followed by LPS challenge and measured after 24 hrs by ELISA; type: cell-based
[9] = system: RAW264.7; assay: Inhibition of NFkappaB/MAPK signaling in LPS-induced mouse RAW264.7 cells assessed as down regulation of IkappaB expression at 10 uM preincubated for 0.5 hrs followed by LPS-challenge and measured after 30 mins by immunoblotting analysis; type: cell-based; in short: as §2
[10] = system: Mus musculus; assay: Antiinflammatory activity in C57BL/6 mouse model of LPS-induced acute lung injury assessed as reduction of pathological lesions in lung tissue at 10 mg/kg, ip administered daily for one week prior to LPS challenge and measured after 6 hrs by hematoxylin and eosin staining-based light microscopic analysis; type: functional, organism-based
In short: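 Lungs were taken 6 h after intratracheal LPS (5 mg/kg) from C57BL/6 mice pretreated at 10 mg/kg i.p. daily for one week. Tissue was fixed, embedded in paraffin, sectioned at 5 µm and stained with H&E. Injury features examined were edema, congestion, septal thickening, infiltration and tissue destruction, assessed by light microscopy.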

[11] = system: Mus musculus; assay: Antiinflammatory activity in C57BL/6 mouse model of LPS-induced acute lung injury assessed as reduction in TNF-alpha production in serum at 10 mg/kg, ip administered daily for one week prior to LPS challenge and measured after 6 hrs by ELISA; type: functional, organism-based; in short: as §4
[12] = system: Mus musculus; assay: Antiinflammatory activity in C57BL/6 mouse model of LPS-induced acute lung injury assessed as reduction in neutrophil count in BALF at 10 mg/kg, ip administered daily for one week prior to LPS challenge and measured after 6 hrs; type: functional, organism-based
In short: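 C57BL/6 mice (eight per group) received 10 mg/kg i.p. daily for one week; vehicle was 0.9% saline. They were then challenged with intratracheal LPS at 5 mg/kg and sacrificed 6 h later. Endpoints were lung wet/dry weight ratio and total and neutrophil cell counts in BALF, reported as mean ± SEM, n = 6.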

[13] = system: RAW264.7; assay: Inhibition of MAPK/NFkappaB signaling in ICR mouse RAW264.7 cells assessed as reduction in LPS-induced ICAM1 mRNA expression pretreated for 0.5 hrs followed by LPS challenge and measured after 40 mins by TRIZOL reagent-based RT-qPCR analysis; type: cell-based; in short: as §5
[14] = system: Mus musculus; assay: Antiinflammatory activity in C57BL/6 mouse model of LPS-induced acute lung injury assessed as reduction of LY-6G neutrophil level in lung tissue at 10 mg/kg, ip administered daily for one week prior to LPS challenge and measured after 6 hrs by hematoxylin staining-based immunohistochemistry method; type: functional, organism-based; in short: as §3
[15] = Stability in pH 7.4 phosphate buffer assessed as compound decomposition measured up to 25 mins by UV-Vis spectroscopy; type: physicochemical; conditions: pH 7.4, 25 min
In short: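 Compound stability was followed by recording UV-visible absorption spectra in phosphate buffer at pH 7.4.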

[16] = system: Mus musculus; assay: Antiinflammatory activity in C57BL/6 mouse model of LPS-induced acute lung injury assessed as reduction in IL-6 production in serum at 10 mg/kg, ip administered daily for one week prior to LPS challenge and measured after 6 hrs by ELISA; type: functional, organism-based; in short: as §4
[17] = molecular target: Transcription factor p65 (Mus musculus) (UniProt Q04207); assay: Inhibition of LPS-induced NFkappaB p65 nuclear translocation in ICR mouse RAW264.7 cells preincubated for 0.5 hrs followed by LPS challenge and measured after 40 mins by DAPI staining-based immunofluorescence microscopic analysis; type: cell-based
Sequence of Transcription factor p65 (Mus musculus) (Q04207 whole entry): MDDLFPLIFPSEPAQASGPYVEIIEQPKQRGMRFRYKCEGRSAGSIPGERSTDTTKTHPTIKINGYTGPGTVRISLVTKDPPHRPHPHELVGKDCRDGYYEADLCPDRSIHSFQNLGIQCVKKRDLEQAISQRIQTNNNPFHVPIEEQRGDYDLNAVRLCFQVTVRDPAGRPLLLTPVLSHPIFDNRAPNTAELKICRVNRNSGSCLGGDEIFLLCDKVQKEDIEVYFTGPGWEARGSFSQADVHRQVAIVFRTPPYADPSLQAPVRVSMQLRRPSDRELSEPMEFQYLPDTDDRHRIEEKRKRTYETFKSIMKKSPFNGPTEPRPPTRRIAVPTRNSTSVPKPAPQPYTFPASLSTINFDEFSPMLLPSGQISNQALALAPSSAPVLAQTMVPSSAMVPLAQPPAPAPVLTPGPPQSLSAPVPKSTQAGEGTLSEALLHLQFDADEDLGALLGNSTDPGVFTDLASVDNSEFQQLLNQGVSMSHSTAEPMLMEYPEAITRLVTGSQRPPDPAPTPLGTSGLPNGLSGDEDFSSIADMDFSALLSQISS
In short: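 RAW 264.7 cells were pretreated with compound for 0.5 h, then given LPS for 40 min (methods) or 45 min (legend). Cells were fixed with 4% paraformaldehyde and permeabilized in methanol. Anti-p65 (1:200) was applied overnight at 4 °C, then PE-conjugated secondary (1:200) for 2 h. Nuclei were stained with DAPI and cells viewed by fluorescence microscopy.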

## COc1cc(/C=C/C(=O)N2CCC/C(=C\c3cc(OC)c(OC)c(OC)c3)C2=O)ccc1O
[1]
  Activity: Active
[2]
  Activity: Active
[3]
  inhibition: Active
[4]
  IC50: 3.69 µM
[5]
  Activity: Active
[6]
  Activity: Active
[7]
  inhibition: Active
[8]
  IC50: 3.68 µM
[9]
  inhibition: Active
[10]
  Activity: Active
[11]
  Activity: Active
[12]
  Activity: Active
[13]
  inhibition: Active
[14]
  Activity: Active
[15]
  Stability: Stable
[16]
  Activity: Active
[17]
  inhibition: Active

## COc1cc(/C=C/C(=O)N2CCC/C(=C\c3cc(OC)c(OC)c(OC)c3)C2=O)ccc1OC(C)=O
[1]
  Activity: Active
[2]
  Activity: Active
[3]
  inhibition: Active
[4]
  IC50: 2.33 µM
[5]
  Activity: Active
[6]
  Activity: Active
[7]
  inhibition: Active
[8]
  IC50: 2.4 µM
[9]
  inhibition: Active
[10]
  Activity: Active
[11]
  Activity: Active
[12]
  Activity: Active
[13]
  inhibition: Active
[14]
  Activity: Active
[15]
  Stability: Stable
[16]
  Activity: Active
[17]
  inhibition: Active
